The bioavailability is the share of a dose that reaches the circulation, judged against a reference dose that is usually intravenous. The low end stands for poor availability, the high end for good availability. As usually defined, the AUC is concentration integrated over time. A word on the logD: it is lipophilicity at a set pH, counting ionised and neutral species. The low end stands for lower lipophilicity, the high end for higher lipophilicity. By solubility is commonly meant the dissolved amount per volume that the medium holds. Read a low solubility as a poorly soluble substance.

SMILES strings stand for the structures. In brackets after ≈: the same amount, converted by molar mass.

This is an account of results in ChEMBL document CHEMBL1667846, “Optimization of a novel class of benzimidazole-based farnesoid X receptor (FXR) agonists to improve physicochemical and ADME properties” (Bioorg Med Chem Lett, 2011).

The nature of series [1]: Oral bioavailability in Wistar rat at 2 mg/kg, iv or 5 mg/kg, po. Format: ADME, organism-based. The note with it: in vivo. Summed up:
(§1)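 Male C57BL/6 mice (4 mg/kg iv, 10 mg/kg po) and male Wistar rats (2 mg/kg iv, 5 mg/kg po), single doses. Oral vehicle was 7.5% gelatin in 0.62% aqueous NaCl. Intravenous vehicle was 30% N-methylpyrrolidinone in aqueous 100 mM TRIS buffer pH 8.5. Reported parameters were Cl, Cmax/dose, Vss, AUC/dose, t1/2 and oral bioavailability F.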

Series [2] is described as follows: Volume of distribution at steady state in Wistar rat at 2 mg/kg, iv or 5 mg/kg, po. The note with it: in vivo, read-out: Vdss. Format: ADME, organism-based. An outline of the steps: as §1
Series [3] can be described thus: Cmax in Wistar rat at 2 mg/kg, iv or 5 mg/kg, po. It counts as ADME, organism-based. The note with it: in vivo. An outline of the steps:
as §1

Series [4] in a line: AUC in Wistar rat at 2 mg/kg, iv or 5 mg/kg, po. The note with it: plasma. Format: ADME, organism-based. An outline of the steps: as §1
Series [5] can be described thus: Lipophilicity log D of the compound at pH 7.4. The note with it: buffer. Format: physicochemical. Summed up:
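Lipophilicity measured as log D at pH 7.4.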

A short description of series [6]: Solubility of the compound in 0.05 M phosphate buffer at pH 6.5. Format: physicochemical.
A short description of series [7]: Oral bioavailability in C57BL/6 mouse at 4 mg/kg, iv or 10 mg/kg, po. It counts as ADME, organism-based. The note with it: in vivo. An outline of the steps:
as §1

Series [8] can be described thus: Volume of distribution at steady state in C57BL/6 mouse at 4 mg/kg, iv. It counts as ADME, organism-based. Also noted: dose 4 mg/kg, route intravenous. The note with it: in vivo, read-out: Vdss. An outline of the steps: as §1
Series [9] is described as follows: Cmax in C57BL/6 mouse at 4 mg/kg, iv or 10 mg/kg, po. As to conditions: in vivo. It counts as ADME, organism-based. Summed up: as §1
A short description of series [10]: AUC in C57BL/6 mouse at 4 mg/kg, iv or 10 mg/kg, po. Format: ADME, organism-based. The note with it: plasma. Summed up:
as §1

Turning to `O=C(O)c1ccc(NC(=O)[C@H](C2CCCCC2)n2c(-c3ccc(Cl)cc3)nc3cc(F)c(F)cc32)c(F)c1`, the bioavailability was 59% in series [1] and 33% in [7]. In addition, the Vd in series [2] was 0.62 L/kg; in series [8], 1.24 L/kg. Further, the Cmax/dose in series [3] turned out to be 270 ng/mL; in series [9], 205 ng/mL. For the same compound, the AUC in series [4] turned out to be 3030 ng·h/mL; in [10], 5430 ng·h/mL. The compound further had a logD in series [5] of 2.66. In series [6], this compound displayed a solubility of 115 µg/mL (≈ 212 µM).

With `O=C(NC1CCCCC1)[C@H](C1CCCCC1)n1c(-c2ccc(Cl)cc2)nc2cc(F)c(Cl)cc21`, the logD in [5] was > 4. The solubility in series [6] is < 1 µg/mL.

On to `O=C(O)c1ccc(NC(=O)[C@H](C2CCCCC2)n2c(-c3ccc(Cl)cc3)nc3ccccc32)c(C(F)(F)F)c1`, for which the logD in series [5] amounted to 2.34. The compound further gave a solubility in [6] of 175 µg/mL (≈ 315 µM).

On to `O=C(N[C@H]1CC[C@H](O)CC1)[C@H](C1CCCCC1)n1c(-c2ccc(Cl)cc2)nc2cc(F)c(F)cc21`, for which the logD in series [5] is > 4. Besides, in series [6], the concentration in solution (solubility) was 17 µg/mL (≈ 33.9 µM).

`Cc1cc(C(=O)O)ccc1NC(=O)[C@H](C1CCCCC1)n1c(-c2ccc(Cl)cc2)nc2cc(F)c(F)cc21` gave a logD in series [5] of 2.83. The solubility in series [6] stood at 32 µg/mL (≈ 59.5 µM).

In series [5], `O=C(N[C@H]1CC[C@H](C(=O)O)CC1)[C@H](C1CCCCC1)n1c(-c2ccc(Cl)cc2)nc2cc(F)c(F)cc21` yielded a logD of 2.49. This compound had a solubility in series [6] of 395 µg/mL (≈ 745 µM).

`O=C(O)c1ccc(NC(=O)[C@H](C2CCCCC2)n2c(-c3ccc(Cl)cc3)nc3cc(F)c(F)cc32)cc1` came in with a logD in [5] of 3.06. The compound further came in with a solubility in [6] of 88 µg/mL (≈ 168 µM).

Compound `COc1ccc(-c2nc3cc(F)c(F)cc3n2[C@H](C(=O)N[C@H]2CC[C@H](C(=O)O)CC2)C2CCCCC2)c(OC)n1` had a logD in series [5] of 1.91. In series [6], this compound yielded a solubility of 465 µg/mL (≈ 835 µM).

`O=C(O)c1ccc(NC(=O)[C@H](C2CCCCC2)n2c(-c3ccc(Cl)cc3)nc3cc(F)c(F)cc32)c(Cl)c1` registered a logD in series [5] of 2.98. For the same compound, the solubility in series [6] is 51 µg/mL (≈ 91.3 µM).

With `O=C(Nc1ccc(OC2(C(=O)O)CC2)cc1F)[C@H](C1CCCCC1)n1c(-c2ccc(Cl)cc2)nc2cc(F)c(F)cc21`, in series [5], the logD was 2.32. In series [6], this compound returned a solubility of 280 µg/mL (≈ 468 µM).

In series [5], `O=C(Nc1ccc(-c2nnn[nH]2)cc1F)[C@H](C1CCCCC1)n1c(-c2ccc(Cl)cc2)nc2cc(F)c(F)cc21` gave a logD of 2.96. The compound also registered a solubility in [6] of 490 µg/mL (≈ 866 µM).

In the case of `O=C(NC1CCCCC1)[C@H](C1CCCCC1)n1c(-c2ccc(Cl)cc2)nc2cc(F)c(F)cc21`, the logD in [5] was > 4. Besides, the solubility in [6] was < 1 µg/mL.
